Assay [1] is filed under the species Rattus norvegicus. Put plainly: Compound was evaluated for the stimulation of rat retinal adenylate cyclase by effect of its alkyl length at 10.0 uM dose. It is filed as functional. The gist of the method:
(§1)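 Retinal homogenate, […], incubated 20 min at 30 °C. Stopped with SDS/ATP/cAMP plus [3H]cAMP recovery tracer and 2 min at 85 °C. [32P]cAMP isolated by Salomon column chromatography.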

The species entered for assay [2] is Rattus norvegicus. In words: Compound was evaluated for the stimulation of rat retinal adenylate cyclase by effect of its alkyl length at 1.0 uM dose. It counts as functional. In short, it runs like this: as §1
Assay [3] is filed under the species Rattus norvegicus. In words: Compound was evaluated for the stimulation of rat retinal adenylate cyclase by effect of its alkyl length at 0.1 uM dose. It is filed as functional. In short, it runs like this:
as §1

The species named for assay [4] is Rattus norvegicus. Put plainly: Compound was evaluated for the stimulation of rat retinal adenylate cyclase by effect of its alkyl length at 100.0 uM dose. It is filed as functional. In short, it runs like this:
as §1

Assay [5] is filed under the species Rattus norvegicus. Put plainly: Compound was evaluated for the stimulation of rat retinal adenylate cyclase at 10.0 uM dose. It counts as functional. The gist of the method: as §1
Assay [6] is filed under the species Rattus norvegicus. In words: Compound was evaluated for the stimulation of rat retinal adenylate cyclase at 0.1 uM dose. It counts as functional. The gist of the method: as §1
For assay [7], the species on record is Rattus norvegicus. Put plainly: Compound was evaluated for the stimulation of rat retinal adenylate cyclase at 100.0 uM dose. It is filed as functional. The gist of the method: as §1
The species entered for assay [8] is Rattus norvegicus. In words: Compound was evaluated for the stimulation of rat retinal adenylate cyclase at 1.0 uM dose. It is filed as functional. In short, it runs like this: as §1
The species entered for assay [9] is Canis familiaris. Put plainly: Compound was evaluated for the stimulation of canine renal artery; Inactive. It is filed as functional, organism-based. The conditions noted are these: Canis lupus familiaris.

The source made the active and inactive calls. No cut-off for these calls is given here.

Take `CN1Cc2ccccc2C(c2ccc(O)c(O)c2)C1` (stereo not given): the Stimulation in assay [1] is 122.6%; in assay [2], 46.5%; in [3], -1.7%; in assay [4], 144.9%.

For the molecule `CCCN1Cc2ccccc2C(c2ccc(O)c(O)c2)C1` (stereo not given), the Stimulation is 11.8% in [1], -7.7% in [2] and 46.4% in assay [4].

Consider `Oc1ccc(C2CNCc3ccccc32)cc1O` (stereo not given), for which the Stimulation in assay [5] worked out at 152.7%; in [6], 23.6%; in assay [1], 188%; in assay [2], 87.7%; in assay [3] it was 11.5%; in assay [4], 288.8%. In addition, the Stimulation in assay [7] came out at 198.8%; in assay [8], 89.6%.

For `Oc1cccc(C2CNCc3ccccc32)c1` (stereo not given), the Stimulation in [5] amounted to 47%; in [7], 81%; in assay [8], 21%. For the same molecule, the result in assay [9] was inactive.

With `Oc1ccc(C2CNCc3sccc32)cc1O` (stereo not given), the Stimulation in [5] is reported as 188.6%; in assay [6] it was 70.4%; in assay [7] it was 207%; in assay [8], 160.2%.

For the molecule `Oc1ccc(C2CNCCc3c2cc(O)c(O)c3Cl)cc1` (stereo not given) [FENOLDOPAM], the Stimulation in [5] was found to be 201.4%; in assay [6], 165.1%; in [7], 246%; in [8], 176%.

`CCN1Cc2ccccc2C(c2ccc(O)c(O)c2)C1` (stereo not given): the Stimulation is recorded as 42.7% in assay [1], -1% in [2], -8.8% in assay [3] and 94.1% in assay [4].

As to `NCCc1ccc(O)c(O)c1` [DOPAMINE], the Stimulation in assay [5] came to 209.8%; in [6], 25.7%; in [7] it was 295.3%; in assay [8], 116.2%.

Values taken from ChEMBL document CHEMBL1123933, “Specific dopamine D-1 and DA1 properties of 4-(mono- and -dihydroxyphenyl)-1,2,3,4-tetrahydroisoquinoline and its tetrahydrothieno[2,3-c]pyridine analogue” (1987).
